Where no end group is shown, it is not given here.
Key:
Stability = type: in vitro ADME; details: rat
Method in brief: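 Rat blood was spiked at 150 ng mL−1 to compare three stabilisation factors. Anticoagulant (EDTA-K2 or heparin sodium) was tested at 25 °C and 0 °C. Protease inhibitors (pepstatin A, aprotinin, cOmplete cocktail, AEBSF) were tested at 25 °C. Acidification with H2SO4 or HClO4 (0.1–0.3%) was tested at 25 °C and 0 °C. Samples were taken before and at 2, 5, 10, 20, 30 and 60 min, precipitated with organic solvent, centrifuged and analysed by UHPLC-MS/MS. Half-lives were calculated.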

[1] = Stability of SP in acidified rat plasma and blood; type: in vitro ADME
Method in brief: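 Blood was acidified with 0.3% perchloric acid. Low- and high-level samples (five replicates each) were held as follows: whole blood at 0 °C for 1 h; […] for 1 h before processing; extracts at 25 °C for 1 h; reconstituted samples in the autosampler at 4 °C for 24 h; plasma at −70 °C for 60 days; and three freeze–thaw cycles (−70 °C to ambient). Read-out was accuracy as deviation from nominal, with acceptance within 15%.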

[2] = Pharmacokinetic study after subcutaneous administration; type: in vivo, Sprague-Dawley rats
Method in brief: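 Twelve Sprague-Dawley rats (6 female, 6 male; 200 ± 20 g) were housed SPF at 22 ± 2 °C on a 12 h light–dark cycle and fasted about 12 h. Each received a single subcutaneous dose of 10 mg kg−1. Orbital blood was taken into pre-acidified EDTA-K2 tubes at 0, 0.5, 1, 2, 3, 5, 10, 20, 30, 45 and 60 min and iced; plasma was spun and analysed by UHPLC-MS/MS (LLOQ 0.1 ng mL−1). Non-compartmental analysis; mean ± SD.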

[3] = rats, subcutaneous 10 mg kg^−1, mean ± SD, n = 12

GQTYTSG [SP, GQTYTSG]
half-life (Stability; half-life of SP in blood samples, blood acidified with 0.3% HClO4 (v/v), 0 °C): > 350 min
half-life (Stability; half-life, 25 °C, in vitro): < 10 min
half-life (Stability; whole blood, half-life of SP in blood samples, EDTA-K2 as anticoagulant, samples kept at 0 °C): 11.5 ± 0.22 min
half-life (Stability; whole blood, half-life of SP in blood samples, blood acidified with 0.3% H2SO4 (v/v), 0 °C): > 350 min
Accuracy (stability) ([1]; blood, blood stability (0 °C for 1 h), 0.5 ng mL^−1): 114.4%
Accuracy (stability) ([1]; blood, blood stability (0 °C for 1 h), 300 ng mL^−1): 104.1%
Accuracy (stability) ([1]; plasma, auto-sampler stability (4 °C for 24 h), 0.25 ng mL^−1): 110.0%
Accuracy (stability) ([1]; plasma, auto-sampler stability (4 °C for 24 h), 150 ng mL^−1): 106.7%
Accuracy (stability) ([1]; plasma, freeze–thaw stability (three cycles), 0.25 ng mL^−1): 106.4%
Accuracy (stability) ([1]; plasma, freeze–thaw stability (three cycles), 150 ng mL^−1): 94.7%
Accuracy (stability) ([1]; plasma, long-term stability (−70 °C for 60 days), 0.25 ng mL^−1): 96.1%
Accuracy (stability) ([1]; plasma, long-term stability (−70 °C for 60 days), 150 ng mL^−1): 94.0%
Accuracy (stability) ([1]; plasma, post-preparation stability (25 °C for 1 h), 0.25 ng mL^−1): 90.8%
Accuracy (stability) ([1]; plasma, post-preparation stability (25 °C for 1 h), 150 ng mL^−1): 105.3%
Accuracy (stability) ([1]; plasma, short-term stability (0 °C for 1 h), 0.25 ng mL^−1): 96.4%
Accuracy (stability) ([1]; plasma, short-term stability (0 °C for 1 h), 150 ng mL^−1): 96.0%
Tmax ([2]; rat, in vivo, sc, 10 mg/kg): 1.75 min
half-life ([2]; rat, in vivo, sc, 10 mg/kg): < 10 min
CL (apparent total plasma clearance) [2, 3]: 17.9 ± 9.96 L/min
Vz (total volume of distribution) [2, 3]: 230 ± 118 L

From publication PMC9073091 (RSC Advances, 2019)
